Only some compounds are listed: those with a hit (about 1.6% of all), similar ones and a draw of the others.
HNF4A DNA FP: change in binding of human HNF4 alpha to DNA. HNF4a-FITC DNA binding, fluorescence polarization, 1 h. 360,000 compounds, 0.3% hits. activity change, % at 10 µM; in the data active means activity change above about 30%, passing the limit was not always enough
Rpn11 block: inhibitors of human proteasome Rpn11 | human 26S proteasome, Ub4-pepOG fluorescence polarization; 20S core pre-blocked with epoxomicin | 360,000 compounds, 0.59% hits | O00487 | calls only at 20 µM;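 active means inhibition at 20 µM, scaled to each plate's controls, above about 33%, limit read from the data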
TPT1 inh: blocks Candida albicans tRNA 2'-phosphotransferase. recombinant caTPT1, FP RNA substrate dephosphorylation. inhibition, % at 5 µM. 300,000 compounds, 0.81% hits;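 active means inhibition above the mean of all tested compounds plus 3 SD, set per screening campaign, cut at about 24% in these data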;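 further: plate controls were DMSO alone for no effect and ferristatin control at 100 nM for full effect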
PKA-R2B act: PKA-R2B complex activation. P22694+P31323. PKA-R2B holoenzyme dissociation, Cy5-IP20 fluorescence polarization; R2B truncated from residue 108, S112A mutant; 0% DMSO only, 100% 113 µM cGMP. activation, % at 11.4 µM. 340,000 compounds, 0.079% hits. AID 504700;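 active means activation above a cutoff set at the mean over all compounds plus 3 SD, cut at about 18% in these data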;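 further: higher means more holoenzyme dissociation and a rise in polarization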
Target sequence (P31323 whole entry, looked up, other chains not shown, the tested form may be a part): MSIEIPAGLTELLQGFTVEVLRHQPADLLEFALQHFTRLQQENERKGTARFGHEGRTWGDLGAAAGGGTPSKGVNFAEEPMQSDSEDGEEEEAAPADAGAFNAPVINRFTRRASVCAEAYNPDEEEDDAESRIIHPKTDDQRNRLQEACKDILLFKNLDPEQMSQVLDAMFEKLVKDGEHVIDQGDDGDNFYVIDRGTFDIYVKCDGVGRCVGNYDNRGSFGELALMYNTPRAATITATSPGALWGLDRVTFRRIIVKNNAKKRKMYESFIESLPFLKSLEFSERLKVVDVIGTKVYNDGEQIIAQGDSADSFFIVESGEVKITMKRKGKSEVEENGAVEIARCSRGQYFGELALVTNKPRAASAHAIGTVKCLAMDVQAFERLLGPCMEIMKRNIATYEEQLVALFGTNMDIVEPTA
PKA-R1A activ: activates the PKA-R1A holoenzyme complex | P00514+P68181 | AID 504707 | PKA-R1A dissociation, Cy5-IP20 fluorescence polarization; scaled: DMSO 0%, 113 µM cGMP 100% | 340,000 compounds, 0.083% hits | activation, % at 11.4 µM;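 active means percent activation above the mean of all tested compounds plus 3 SD, cut at about 19% in these data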;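 further: higher means more PKAc released from R1A so a rise in polarization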
CSN deneddyl inh: inhibitors of human CSN-mediated cullin deneddylation; Purified CSN, SCF-Nedd8-OG deneddylation, fluorescence polarization; inhibition, % at 12.5 µM; 360,000 compounds, 0.38% hits;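 active means pattern-corrected inhibition above about 35%, with an unprinted fluorescence ratio check between 0.5 and 1.5, limit read from the data, passing the limit was not always enough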;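 further: 0% = enzyme with substrate and 100% = substrate without enzyme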
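Assay system: HEK293T-derived human Csn5 enzyme; quantity: 0.24 nM enzyme; medium: Tris/NaCl/DTT buffer, pH 7.5; also added: substrate SCFSkp2-Nedd8OG, 10 nM; doses: 12.5 µM compound; schedule: 90 min reaction at room temperature; signal: FP; read-out: % inhibition of substrate cleavage by Csn5; benchmarks: substrate-only high control, full reaction low control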
TPT1 inh confirm: TPT1 (C. albicans) inhibition, confirmation | shares compounds with TPT1 inh | recombinant caTPT1, fluorescence polarization, RNase T1 coupled | inhibition, % at 5 µM | 2,400 compounds, 74% hits;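 active means inhibition above the primary screen limit, the mean inhibition of all tested compounds plus 3 SD, cut at about 25% in these data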
RNase T1 inh: RNase T1 inhibition in TPT1 counter-screen; 2,400 compounds, 83% hits; RNase T1 cleavage, fluorescence polarization, 1536-well; shares compounds with TPT1 inh; inhibition, % at 5 µM; AID 2153;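 active means inhibition above the solvent-only control well mean plus 3 SD, limit set per screening run, cut at about 23% in these data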;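 further: plate controls were DMSO wells with enzyme for no effect and wells without RNase T1 for full effect; inhibitors block cleavage so intact labeled substrate keeps polarization high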
Rpn11 confirm: Rpn11 inhibition confirmation, single concentration. inhibition, % at 20 µM. 1,900 compounds, 29% hits. shares compounds with Rpn11 block. purified human 26S proteasome, Ub4-pepOG fluorescence polarization; proteasome pretreated with epoxomicin
MMP-2 counter: counter-screen for RPN11 inhibitors: inhibition of human MMP-2 | shares compounds with Rpn11 block | recombinant MMP-2, FRET peptide cleavage fluorescence | inhibition, % at 20 µM | 1,900 compounds, 4% hits | AID 602330;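 further: human MMP-2 activated beforehand with APMA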
Thrombin inh: blocks bovine thrombin, flagging nonselective RPN11 hits; 1,900 compounds, 13% hits; shares compounds with Rpn11 block; inhibition, % at 20 µM; bovine thrombin cleavage of Ub4-pepOG, fluorescence polarization;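 active means mean inhibition at least 40% at 20 µM, or signal 3 deviations below plate average, so some actives read negative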;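 further: plate controls were thrombin with DMSO for no effect and buffer wells lacking thrombin for full effect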
An asterisk follows results filed as active; i = inactive; nt = not tested or not shown; + = active, no number. Unless noted, no stated cut-off is given here; in the data, active means inhibition above about 40%; inactive means the rest.

SMILES	HNF4A DNA FP	Rpn11 block	TPT1 inh	PKA-R2B act	PKA-R1A activ	CSN deneddyl inh	TPT1 inh confirm	RNase T1 inh	Rpn11 confirm	MMP-2 counter	Thrombin inh
COc1cccc(NC2=Nc3cccc4cccc2c34)c1	19	+	25*	-6	-16	5	35*	44*	44*	-26	21
O=C(N/N=C/c1sc(=O)n(-c2ccccc2)c1Cl)c1ccncc1	21	+	32*	-5	6	14	69*	81*	25	-26	12
NS(=O)(=O)c1ccc(Nc2ccc([N+](=O)[O-])c3nonc23)cc1	30	+	38*	1	3	17	48*	62*	45*	-71	34
COc1ccc(NC(=O)N2C3CCCC2CC(NC(=O)c2ccccc2)C3)cc1 (stereo unspecified)	0	i	5	0	-3	-3	nt	nt	nt	nt	nt
Nc1ccc(Nc2ccccc2N)cc1	-28	+	25*	9	4	8	26*	36*	1	-16	-2
CCCCn1c(O)c(/C=C/C=C/C=Nc2ccccc2)sc1=S	51*	+	44*	-2	-3	24	20	28*	35	19	37
O=C(OC1CCOC1=O)c1cccc(S(=O)(=O)N2CCc3ccccc3C2)c1 (stereo unspecified)	3	i	2	-8	-1	-4	nt	nt	nt	nt	nt
CCCCOc1ccc(S(=O)(=O)NC(=O)C2(C)CCN2C(=O)c2c(C)noc2C)cc1 (stereo unspecified)	1	i	nt	nt	nt	0	nt	nt	nt	nt	nt
CC(N)C(=O)NC(C(=O)NC(C)C(=O)Nc1cccc2ccccc12)C(C)C (stereo unspecified)	2	i	nt	nt	nt	4	nt	nt	nt	nt	nt
Nc1ccc(C(=O)N/N=C/c2ccc(N3CCOCC3)s2)cc1	3	i	nt	2	5	3	nt	nt	nt	nt	nt
O=C(Nc1nc2c(s1)CN(Cc1ccccc1)CC2)c1c(F)cccc1F	27	+	24*	-13	-2	6	37*	49*	-2	-42	-9
O=C(NN1C(=O)/C(=C\c2ccc(O)c([N+](=O)[O-])c2)SC1=S)c1ccccc1Cl	28	+	49*	0	-6	23	53*	63*	70*	11	53*
Nc1nnc(CCC2CCCCC2)s1	3	i	0	3	-2	2	nt	nt	nt	nt	nt
O=[N+]([O-])c1cc(S(=O)(=O)N2CCCCCC2)ccc1F	-3	i	0	-10	-6	-4	nt	nt	nt	nt	nt
CC[n+]1ccc(/C=C2\Sc3ccccc3N2CCCS(=O)(=O)[O-])c2ccccc21	6	+	31*	5	-3	1	14	19	-3	-44	-12
CC/C(C)=C1/NC(=O)NC1=O	4	i	nt	-4	6	-3	nt	nt	nt	nt	nt
COc1cc(C(=O)NCCSc2ccc(Cl)cc2)cc(OC)c1OC	-1	i	0	-3	-2	0	nt	nt	nt	nt	nt
COc1ccc(Nc2ccccc2N)cc1	35	+	37*	4	8	5	27*	35*	26	-2	17

Screening data from PubChem BioAssay.
